Test results reported in ChEMBL document CHEMBL1142420, “Synthesis and DNA-cleaving activity of lactenediynes conjugated with DNA-complexing moieties” (2008).
Activity calls are given as the source filed them. The calls are words filed in the database; no cut-off is given here.

tested on: Escherichia coli; assay: Induction of plasmid pBR322 DNA cleavage at 1 mM after 24 hrs by gel electrophoresis
Summary of the method: (§1)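 Supercoiled pBR322 (90% form I) diluted to 50 µg/mL (75 µM/bp) in pH 7.5 Tris 40 mM/EDTA 4 mM. Incubated 24 h at 37 °C, then run on agarose gel with ethidium bromide and viewed at 302 nm. Form I versus II+III quantified by densitometry after subtracting form II present in the control.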

Activity	Compound
inactive	CON1C(=O)[C@@H]2CC#C/C=C\C#CC(C)[C@H]21 (stereo partly drawn)

tested on: Escherichia coli; assay: Induction of plasmid pBR322 DNA cleavage assessed as concentration required to cleave 50% of DNA after 24 hrs by gel electrophoresis; summary of the method: as §1

CS50 [µM]	Compound
150	CC(C)(C)OC(=O)N1C(=O)[C@@H]2CC#C/C=C\C#C[C@@H](OC(=O)CCc3ccc4ccccc4c3)[C@H]21
70	CC(=O)O[C@@H]1C#C/C=C\C#CC[C@H]2C(=O)N(C(=O)NCc3ccc4ccccc4c3)[C@H]12
25	CC(=O)O[C@@H]1C#C/C=C\C#CC[C@H]2C(=O)N(C(=O)NCCCCCN(C)C(=O)Cc3cccc4ccccc34)[C@H]12
25	CC(=O)O[C@@H]1C#C/C=C\C#CC[C@H]2C(=O)N(C(=O)NCCC(=O)NCc3ccccc3)[C@H]12
70	CC(=O)O[C@@H]1C#C/C=C\C#CC[C@H]2C(=O)N(C(=O)NCc3ccccc3)[C@H]12
30	CC(=O)O[C@H]1C#C/C=C\C#CC[C@H]2C(=O)N(C(=O)OC(C)(C)C)[C@H]12
150	CC(=O)O[C@@H]1C#C/C=C\C#CC[C@H]2C(=O)N(C(=O)NCCc3ccc4ccccc4c3)[C@H]12
25	CC(=O)O[C@@H]1C#C/C=C\C#CC[C@H]2C(=O)N(C(=O)NCc3cccc4ccccc34)[C@H]12
15	CCCCNC(=O)c1cc(NC(=O)c2cc(NC(=O)CCNC(=O)N3C(=O)[C@@H]4CC#C/C=C\C#C[C@@H](OC(C)=O)[C@H]43)n(C)c2)n(C)c1
80	CC(C)(C)OC(=O)N1C(=O)[C@@H]2CC#C/C=C\C#C[C@@H](OC(=O)Cc3cccc4ccccc34)[C@H]21
35	CC(=O)Nc1cc(C(=O)Nc2cc(C(=O)N(C)CCCCCNC(=O)N3C(=O)[C@@H]4CC#C/C=C\C#C[C@@H](OC(C)=O)[C@H]43)n(C)c2)n(C)c1
25	CC(=O)O[C@H]1C#C/C=C\C#CC[C@H]2C(=O)N(C(=O)NCc3cccc4ccccc34)[C@H]12
40	CC(=O)O[C@@H]1C#C/C=C\C#CC[C@H]2C(=O)N(C(=O)NCCc3cccc4ccccc34)[C@H]12
10	CC[C@@]1(O)C(=O)OCc2c1cc1n(c2=O)Cc2c-1nc1ccccc1c2/C=N/OCCNC(=O)CCNC(=O)N1C(=O)[C@@H]2CC#C/C=C\C#C[C@@H](OC(C)=O)[C@H]21
200	CC(=O)O[C@@H]1C#C/C=C\C#CC[C@H]2C(=O)N(C(=O)Nc3ccc4ccccc4c3)[C@H]12
80	CC(C)(C)OC(=O)N1C(=O)[C@@H]2CC#C/C=C\C#C[C@@H](OC(=O)CCc3cccc4ccccc34)[C@H]21
25	CC(=O)O[C@@H]1C#C/C=C\C#CC[C@H]2C(=O)N(C(=O)Nc3cccc4ccccc34)[C@H]12
